Test system: not listed separately
Assay: Lipophilicity, log D of the compound at pH 7.2
Type: physicochemical
Conditions: buffer
Method in brief: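 Log D determined experimentally at pH 7.2.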

| Structure (SMILES) | logD |
| --- | --- |
| O[C@H]1CC[C@H](n2nnc3cnc4[nH]ccc4c32)CC1 | 1.76 |
| F[C@@H]1CNCC[C@H]1n1nnc2cnc3[nH]ccc3c21 (racemic) | 0.77 |
| COC(=O)N[C@H]1CC[C@H](n2nnc3cnc4[nH]ccc4c32)CC1 | 2.08 |

Further lines, results first:

| logD | Structure (SMILES) |
| --- | --- |
| 1.98 | COC(=O)N[C@@H]1CC[C@@H](n2nnc3cnc4[nH]ccc4c32)C1 (racemic) |
| 0.27 | F[C@H]1CNCC[C@H]1n1nnc2cnc3[nH]ccc3c21 (racemic) |
| 1.05 | CS(=O)(=O)N1CCC(n2nnc3cnc4[nH]ccc4c32)CC1 |
| 2.7 | CC(C)CC(=O)N[C@H]1CC[C@H](n2nnc3cnc4[nH]ccc4c32)CC1 |

Test system: not listed separately
Assay: Cmax in Sprague-Dawley rat at 5 mg/kg, po
Type: ADME, organism-based
Set-up: dose 5 mg/kg, route oral
Conditions: in vivo
Method in brief: (§1)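 Rat pharmacokinetics given as mean profiles from three animals. Values normalized to 1 mg/kg iv and 5 mg/kg po. Clearance is plasma clearance after iv dosing.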

| Cmax | Structure (SMILES) |
| --- | --- |
| 4.6 µM | CS(=O)(=O)N1CCC(n2nnc3cnc4[nH]ccc4c32)CC1 |

Test system: not listed separately
Assay: Oral bioavailability in Sprague-Dawley rat at 5 mg/kg
Type: ADME, organism-based
Conditions: in vivo
Method in brief: as §1

| bioavailability | Structure (SMILES) |
| --- | --- |
| > 100% | CS(=O)(=O)N1CCC(n2nnc3cnc4[nH]ccc4c32)CC1 |

Biological target: T1, Tyrosine-protein kinase JAK1 (Homo sapiens, UniProt P23458)
T1 sequence (P23458 whole entry): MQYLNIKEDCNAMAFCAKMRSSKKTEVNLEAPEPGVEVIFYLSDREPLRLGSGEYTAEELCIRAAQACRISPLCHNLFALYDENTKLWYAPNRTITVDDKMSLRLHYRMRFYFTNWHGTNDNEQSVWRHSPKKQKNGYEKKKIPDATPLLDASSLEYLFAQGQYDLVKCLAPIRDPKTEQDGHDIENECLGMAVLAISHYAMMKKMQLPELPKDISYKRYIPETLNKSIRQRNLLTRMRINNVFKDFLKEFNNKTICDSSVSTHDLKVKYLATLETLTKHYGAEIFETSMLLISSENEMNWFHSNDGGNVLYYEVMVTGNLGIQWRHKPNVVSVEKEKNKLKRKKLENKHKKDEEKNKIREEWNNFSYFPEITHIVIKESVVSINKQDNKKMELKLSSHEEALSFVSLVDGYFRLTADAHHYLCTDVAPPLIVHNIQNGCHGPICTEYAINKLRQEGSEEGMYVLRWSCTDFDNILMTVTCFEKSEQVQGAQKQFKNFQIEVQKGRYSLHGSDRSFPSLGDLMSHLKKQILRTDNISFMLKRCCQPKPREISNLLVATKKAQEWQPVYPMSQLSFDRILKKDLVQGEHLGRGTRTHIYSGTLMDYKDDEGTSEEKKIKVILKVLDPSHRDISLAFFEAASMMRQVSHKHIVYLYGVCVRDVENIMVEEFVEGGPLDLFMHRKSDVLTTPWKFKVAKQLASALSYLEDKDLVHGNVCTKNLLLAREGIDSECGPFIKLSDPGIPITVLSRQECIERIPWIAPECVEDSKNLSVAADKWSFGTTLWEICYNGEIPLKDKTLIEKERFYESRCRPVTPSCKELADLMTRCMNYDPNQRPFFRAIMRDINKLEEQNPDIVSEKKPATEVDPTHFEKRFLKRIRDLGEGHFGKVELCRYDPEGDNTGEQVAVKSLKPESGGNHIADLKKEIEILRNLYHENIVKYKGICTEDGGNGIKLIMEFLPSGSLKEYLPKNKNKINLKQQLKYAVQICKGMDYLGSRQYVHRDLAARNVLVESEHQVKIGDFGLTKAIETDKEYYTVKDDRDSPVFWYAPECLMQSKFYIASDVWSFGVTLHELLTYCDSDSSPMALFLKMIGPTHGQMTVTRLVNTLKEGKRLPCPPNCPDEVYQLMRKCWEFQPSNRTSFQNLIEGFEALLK
Assay: Inhibition of JAK1 (unknown origin)
Conditions: not given

| Structure (SMILES) | Ki |
| --- | --- |
| c1cc2c(ncc3nnn(CC4CCNCC4)c32)[nH]1 | 745 nM |
| c1ccc(CN2CCC(n3nnc4cnc5[nH]ccc5c43)CC2)cc1 | 8.5 nM |
| CN1CCC[C@H]1C(=O)N1CCC(n2nnc3cnc4[nH]ccc4c32)CC1 | 121 nM |
| c1ccc(CN2CCC[C@@H](n3nnc4cnc5[nH]ccc5c43)C2)cc1 | 25 nM |
| F[C@@H]1CNCC[C@H]1n1nnc2cnc3[nH]ccc3c21 (racemic) | 21 nM |
| COC(=O)N[C@H]1CC[C@H](n2nnc3cnc4[nH]ccc4c32)CC1 | 12 nM |

The remaining lines, values ahead:

| Ki | Structure (SMILES) |
| --- | --- |
| 12 nM | COC(=O)N[C@@H]1CC[C@@H](n2nnc3cnc4[nH]ccc4c32)C1 (racemic) |
| 198 nM | F[C@H]1CNCC[C@H]1n1nnc2cnc3[nH]ccc3c21 (racemic) |
| 6.2 nM | CS(=O)(=O)N1CCC(n2nnc3cnc4[nH]ccc4c32)CC1 |
| 4.7 nM | CC(C)CC(=O)N[C@H]1CC[C@H](n2nnc3cnc4[nH]ccc4c32)CC1 |

Test system: not listed separately
Assay: Dissociation constant, pKa of the compound
Type: physicochemical
Conditions: not given

| pKa | Structure (SMILES) |
| --- | --- |
| 4.34 | N#CCC(=O)N1CCC[C@@H](n2cnc3cnc4[nH]ccc4c32)C1 |

Test system: not listed separately
Assay: AUC in Sprague-Dawley rat at 5 mg/kg, po
Type: ADME, organism-based
Set-up: dose 5 mg/kg, route oral
Conditions: plasma
Method in brief: as §1

| AUC | Structure (SMILES) |
| --- | --- |
| 18 µM·h | CS(=O)(=O)N1CCC(n2nnc3cnc4[nH]ccc4c32)CC1 |

Organism: Homo sapiens
Assay: Selectivity ratio of Ki for JAK2 (unknown origin) to Ki for JAK1 (unknown origin)
Conditions: not given
Method in brief: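 Biochemical JAK enzyme assay giving Ki, reported as the arithmetic mean of at least three separate determinations. Selectivity is taken as JAK2 Ki divided by JAK1 Ki.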

| Structure (SMILES) | Ratio Ki |
| --- | --- |
| c1cc2c(ncc3nnn(CC4CCNCC4)c32)[nH]1 | 1.7 |
| c1ccc(CN2CCC(n3nnc4cnc5[nH]ccc5c43)CC2)cc1 | 2 |
| CN1CCC[C@H]1C(=O)N1CCC(n2nnc3cnc4[nH]ccc4c32)CC1 | 5.9 |
| c1ccc(CN2CCC[C@@H](n3nnc4cnc5[nH]ccc5c43)C2)cc1 | 1.6 |
| F[C@@H]1CNCC[C@H]1n1nnc2cnc3[nH]ccc3c21 (racemic) | 2.7 |
| COC(=O)N[C@H]1CC[C@H](n2nnc3cnc4[nH]ccc4c32)CC1 | 2.3 |

Second part, the molecule after the results:

| Ratio Ki | Structure (SMILES) |
| --- | --- |
| 2.8 | COC(=O)N[C@@H]1CC[C@@H](n2nnc3cnc4[nH]ccc4c32)C1 (racemic) |
| 2.3 | F[C@H]1CNCC[C@H]1n1nnc2cnc3[nH]ccc3c21 (racemic) |
| 1.9 | CS(=O)(=O)N1CCC(n2nnc3cnc4[nH]ccc4c32)CC1 |
| 3.6 | CC(C)CC(=O)N[C@H]1CC[C@H](n2nnc3cnc4[nH]ccc4c32)CC1 |

Biological target: Tyrosine-protein kinase JAK2 (Homo sapiens, UniProt O60674)
Sequence (O60674 whole entry): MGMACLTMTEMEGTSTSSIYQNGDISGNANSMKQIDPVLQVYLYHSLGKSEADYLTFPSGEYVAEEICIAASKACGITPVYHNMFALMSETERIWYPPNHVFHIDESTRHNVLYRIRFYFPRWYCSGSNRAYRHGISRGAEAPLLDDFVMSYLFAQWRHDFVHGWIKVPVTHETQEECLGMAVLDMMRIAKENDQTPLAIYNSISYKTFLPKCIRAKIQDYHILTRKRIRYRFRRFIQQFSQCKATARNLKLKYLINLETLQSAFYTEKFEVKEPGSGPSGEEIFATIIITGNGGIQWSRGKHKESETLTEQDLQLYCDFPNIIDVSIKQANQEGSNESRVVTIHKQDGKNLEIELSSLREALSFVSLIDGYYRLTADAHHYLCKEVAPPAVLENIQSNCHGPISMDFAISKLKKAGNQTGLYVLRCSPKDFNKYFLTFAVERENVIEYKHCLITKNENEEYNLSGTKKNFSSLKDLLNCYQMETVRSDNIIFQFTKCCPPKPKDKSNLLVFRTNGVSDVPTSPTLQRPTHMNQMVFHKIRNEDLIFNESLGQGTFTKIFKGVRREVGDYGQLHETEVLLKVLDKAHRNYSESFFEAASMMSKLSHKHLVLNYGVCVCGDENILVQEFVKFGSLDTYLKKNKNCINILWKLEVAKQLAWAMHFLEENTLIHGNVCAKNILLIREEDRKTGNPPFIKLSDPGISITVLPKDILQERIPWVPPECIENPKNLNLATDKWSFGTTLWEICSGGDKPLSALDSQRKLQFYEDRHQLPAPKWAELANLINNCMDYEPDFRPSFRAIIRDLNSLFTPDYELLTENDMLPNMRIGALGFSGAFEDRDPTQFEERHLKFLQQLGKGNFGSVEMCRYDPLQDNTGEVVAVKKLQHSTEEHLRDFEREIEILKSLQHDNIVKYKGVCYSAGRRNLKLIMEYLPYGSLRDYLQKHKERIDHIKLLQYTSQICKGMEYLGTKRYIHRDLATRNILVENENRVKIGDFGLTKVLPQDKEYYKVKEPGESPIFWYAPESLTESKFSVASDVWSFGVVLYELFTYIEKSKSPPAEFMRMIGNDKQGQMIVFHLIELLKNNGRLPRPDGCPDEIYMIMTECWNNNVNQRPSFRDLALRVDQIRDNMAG
Assay: Inhibition of JAK2 (unknown origin)
Conditions: not given

| Structure (SMILES) | Ki |
| --- | --- |
| c1cc2c(ncc3nnn(CC4CCNCC4)c32)[nH]1 | 1230 nM |
| c1ccc(CN2CCC(n3nnc4cnc5[nH]ccc5c43)CC2)cc1 | 15 nM |
| CN1CCC[C@H]1C(=O)N1CCC(n2nnc3cnc4[nH]ccc4c32)CC1 | 721 nM |
| F[C@@H]1CNCC[C@H]1n1nnc2cnc3[nH]ccc3c21 (racemic) | 57 nM |
| COC(=O)N[C@H]1CC[C@H](n2nnc3cnc4[nH]ccc4c32)CC1 | 27 nM |

Continued, values first:

| Ki | Structure (SMILES) |
| --- | --- |
| 33 nM | COC(=O)N[C@@H]1CC[C@@H](n2nnc3cnc4[nH]ccc4c32)C1 (racemic) |
| 446 nM | F[C@H]1CNCC[C@H]1n1nnc2cnc3[nH]ccc3c21 (racemic) |
| 12 nM | CS(=O)(=O)N1CCC(n2nnc3cnc4[nH]ccc4c32)CC1 |
| 17 nM | CC(C)CC(=O)N[C@H]1CC[C@H](n2nnc3cnc4[nH]ccc4c32)CC1 |

Biological target: T1, Tyrosine-protein kinase JAK1
Assay: Inhibition of JAK1-mediated STAT3 phosphorylation in IL6-induced human TF1 cells
Type: cell-based, TF-1
Conditions: not given

| Structure (SMILES) | EC50 |
| --- | --- |
| c1ccc(CN2CCC(n3nnc4cnc5[nH]ccc5c43)CC2)cc1 | 121 nM |
| COC(=O)N[C@H]1CC[C@H](n2nnc3cnc4[nH]ccc4c32)CC1 | 433 nM |

Other lines, results leading:

| EC50 | Structure (SMILES) |
| --- | --- |
| 395 nM | COC(=O)N[C@@H]1CC[C@@H](n2nnc3cnc4[nH]ccc4c32)C1 (racemic) |
| 249 nM | CS(=O)(=O)N1CCC(n2nnc3cnc4[nH]ccc4c32)CC1 |
| 350 nM | CC(C)CC(=O)N[C@H]1CC[C@H](n2nnc3cnc4[nH]ccc4c32)CC1 |

Test system: not listed separately
Assay: Half life in human liver microsomes
Type: ADME, Microsome
Conditions: not given
Method in brief: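 Half-life measured by incubation with in vitro preparations of human liver microsomes.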

| Structure (SMILES) | half-life |
| --- | --- |
| c1cc2c(ncc3nnn(CC4CCNCC4)c32)[nH]1 | 1.3 h |
| c1ccc(CN2CCC(n3nnc4cnc5[nH]ccc5c43)CC2)cc1 | 0.5 h |
| CN1CCC[C@H]1C(=O)N1CCC(n2nnc3cnc4[nH]ccc4c32)CC1 | 1.1 h |
| O[C@H]1CC[C@H](n2nnc3cnc4[nH]ccc4c32)CC1 | 1.2 h |
| c1ccc(CN2CCC[C@@H](n3nnc4cnc5[nH]ccc5c43)C2)cc1 | 0.2 h |
| F[C@@H]1CNCC[C@H]1n1nnc2cnc3[nH]ccc3c21 (racemic) | 15 h |
| COC(=O)N[C@H]1CC[C@H](n2nnc3cnc4[nH]ccc4c32)CC1 | 4.8 h |

Continued, values first:

| half-life | Structure (SMILES) |
| --- | --- |
| 4.3 h | COC(=O)N[C@@H]1CC[C@@H](n2nnc3cnc4[nH]ccc4c32)C1 (racemic) |
| 1.7 h | CS(=O)(=O)N1CCC(n2nnc3cnc4[nH]ccc4c32)CC1 |
| 3.7 h | CC(C)CC(=O)N[C@H]1CC[C@H](n2nnc3cnc4[nH]ccc4c32)CC1 |

Test system: TF-1
Assay: Selectivity ratio of EC50 for JAK2-mediated STAT5 phosphorylation in EPO-induced human TF1 cells to EC50 for JAK1-mediated STAT3 phosphorylation in IL6-induced human TF1 cells
Type: cell-based
Conditions: not given

| Structure (SMILES) | Ratio EC50 |
| --- | --- |
| c1ccc(CN2CCC(n3nnc4cnc5[nH]ccc5c43)CC2)cc1 | 3.4 |
| COC(=O)N[C@@H]1CC[C@@H](n2nnc3cnc4[nH]ccc4c32)C1 (racemic) | 6.8 |
| CS(=O)(=O)N1CCC(n2nnc3cnc4[nH]ccc4c32)CC1 | 4.8 |
| CC(C)CC(=O)N[C@H]1CC[C@H](n2nnc3cnc4[nH]ccc4c32)CC1 | 5 |
| COC(=O)N[C@H]1CC[C@H](n2nnc3cnc4[nH]ccc4c32)CC1 | 4 |

Test system: not listed separately
Assay: Apparent permeability from apical to basolateral side in MDCK cells
Type: ADME, cell-based, Canis lupus familiaris
Conditions: dog
Method in brief: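 MDCK cells grown in transwell culture. Apparent permeability measured in the apical-to-basolateral direction and reported as the arithmetic mean of at least two separate determinations.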

| Papp A→B | Structure (SMILES) |
| --- | --- |
| 0.3 ×10⁻⁶ cm/s | N#CCC(=O)N1CCC[C@@H](n2cnc3cnc4[nH]ccc4c32)C1 |
| 13 ×10⁻⁶ cm/s | CS(=O)(=O)N1CCC(n2nnc3cnc4[nH]ccc4c32)CC1 |

Test system: not listed separately
Assay: Clearance in Sprague-Dawley rat at 1 mg/kg, iv
Type: ADME, organism-based
Set-up: dose 1 mg/kg, route intravenous
Conditions: in vivo
Method in brief: as §1

| clearance | Structure (SMILES) |
| --- | --- |
| 16 mL/min/kg | CS(=O)(=O)N1CCC(n2nnc3cnc4[nH]ccc4c32)CC1 |

From ChEMBL document CHEMBL2390952, “Novel triazolo-pyrrolopyridines as inhibitors of Janus kinase 1” (Bioorg Med Chem Lett, 2013)
